Measurements reported in ChEMBL document CHEMBL3352243, “Ligand-based virtual screening identifies a family of selective cannabinoid receptor 2 agonists” (Bioorg Med Chem, 2015).
Values after ≈ are worked out from the molar mass of the structure shown.

Legend:
[1] = target: T1, Cannabinoid receptor 2 (Homo sapiens, UniProt P34972); assay: Agonist activity at human CB2R expressed in CHO cells assessed as reduction in forskolin-induced cAMP accumulation by beta-galactosidase based complementation immunoassay; assay type: functional, cell-based
How it was run: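 hCB2R CHO-K1 cells plated overnight at 37 °C, 5% CO2; anti-cAMP antibody added, then compound (final 0.2% DMSO) with 20 μM forskolin for 30 min at 37 °C. Lysis/substrate 1 h, then EA detection reagent 3 h at room temperature; luminescence read and normalised to forskolin+solvent wells (100%). EC50 by 4-parameter nonlinear fit of pooled 3–4 independent experiments.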
Target sequence in this assay (P34972 whole entry): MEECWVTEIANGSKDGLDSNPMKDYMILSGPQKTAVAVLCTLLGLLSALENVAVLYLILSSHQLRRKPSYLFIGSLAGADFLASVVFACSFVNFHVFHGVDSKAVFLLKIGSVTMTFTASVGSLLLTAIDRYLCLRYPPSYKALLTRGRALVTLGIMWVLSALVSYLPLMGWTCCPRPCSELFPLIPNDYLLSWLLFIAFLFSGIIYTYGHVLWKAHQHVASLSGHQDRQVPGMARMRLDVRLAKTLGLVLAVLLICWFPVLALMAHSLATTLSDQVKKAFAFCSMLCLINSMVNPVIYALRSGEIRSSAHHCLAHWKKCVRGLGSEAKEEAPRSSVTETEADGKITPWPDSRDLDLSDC

[2] = target: T2, Cannabinoid receptor 1 (Homo sapiens, UniProt P21554); assay: Agonist activity at human CB1R expressed in CHO cells assessed as reduction in forskolin-induced cAMP accumulation by beta-galactosidase based complementation immunoassay; assay type: functional, cell-based
How it was run: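 CHO-K1 cells expressing hCB1R, 15,000 per well, incubated overnight at 37 °C, 5% CO2, then given anti-cAMP antibody. Compounds were added with 20 μM forskolin (final DMSO 0.2%) for 30 min at 37 °C. Lysis/substrate step 1 h and EA detection 3 h, both at rt in the dark, then luminescence read.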

[3] = tested on: Liver; assay: Half life in mouse liver microsomes in presence of NADPH by LC-MS/MS method; assay type: ADME
How it was run: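 Mouse liver microsomes incubated with compound at 37 °C with NADPH. Reactions stopped with methanol containing internal standard, centrifuged, supernatant analysed by LC–MS/MS.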

[4] = target: T1, Cannabinoid receptor 2; assay: Displacement of [3H]WIN-55212-2 from human CB2R expressed in CHO cells; assay type: cell-based
How it was run: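 Membranes from CHO cells expressing hCB2R incubated with test compound and tritiated WIN-55212 (0.8 nM), 2 h, 37 °C. Non-specific binding defined with 5 μM WIN-55212. Scintillation counting of bound ligand; Ki via Cheng–Prusoff with radioligand Kd; duplicate.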
Target sequence in this assay (P34972 whole entry): as above

[5] = target: T2, Cannabinoid receptor 1; assay: Displacement of [3H]CP55940 from human CB1R expressed in CHO cells; assay type: cell-based
How it was run: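 Membranes from CHO cells expressing hCB1R incubated with test compound and [3H]CP 55,940 (0.5 nM) for 2 h at 37 °C. Non-specific binding defined with 10 μM WIN-55212. Bound radioligand measured by scintillation counting. Ki from Cheng–Prusoff using radioligand Kd; run in duplicate.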

[6] = target: T1, Cannabinoid receptor 2; assay: Agonist activity at human CB2R expressed in CHO cells assessed as reduction in forskolin-induced cAMP accumulation at 1 uM by beta-galactosidase based complementation immunoassay; parameters: reference not given here
Target sequence in this assay (P34972 whole entry, looked up): as the sequence (P34972 whole entry) above

[7] = target: T1, Cannabinoid receptor 2; assay: Agonist activity at human CB2R expressed in CHO cells assessed as reduction in forskolin-induced cAMP accumulation at 3 uM by beta-galactosidase based complementation immunoassay; assay type: functional, cell-based; parameters: reference not given here
How it was run: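 CHO-K1 cells expressing hCB2R, 15,000 per well, incubated overnight at 37 °C, 5% CO2, then anti-cAMP antibody added. Test agent at single concentration with 20 μM forskolin (0.2% DMSO final), 30 min at 37 °C. Lysis/substrate 1 h, then EA reagent 3 h, both at rt in the dark; luminescence read and expressed as % of forskolin+solvent control wells.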
Target sequence in this assay (P34972 whole entry): as above

[8] = Aqueous kinetic solubility of the compound at pH 7 at 37 degC by turbidimetric assay; assay type: physicochemical; settings: read-out: Kinetic_solubility
How it was run: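 Turbidimetric method: DMSO dilutions added to phosphate-buffered saline pH 7.4 at final 1, 3, 10, 30, 100 μM (1% DMSO), 7 replicates per concentration. Incubated 2 h at 37 °C, then absorbance read at 620 nm. Value is the mid-point of the precipitation range between upper and lower solubility limits.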

T2 sequence (P21554 whole entry): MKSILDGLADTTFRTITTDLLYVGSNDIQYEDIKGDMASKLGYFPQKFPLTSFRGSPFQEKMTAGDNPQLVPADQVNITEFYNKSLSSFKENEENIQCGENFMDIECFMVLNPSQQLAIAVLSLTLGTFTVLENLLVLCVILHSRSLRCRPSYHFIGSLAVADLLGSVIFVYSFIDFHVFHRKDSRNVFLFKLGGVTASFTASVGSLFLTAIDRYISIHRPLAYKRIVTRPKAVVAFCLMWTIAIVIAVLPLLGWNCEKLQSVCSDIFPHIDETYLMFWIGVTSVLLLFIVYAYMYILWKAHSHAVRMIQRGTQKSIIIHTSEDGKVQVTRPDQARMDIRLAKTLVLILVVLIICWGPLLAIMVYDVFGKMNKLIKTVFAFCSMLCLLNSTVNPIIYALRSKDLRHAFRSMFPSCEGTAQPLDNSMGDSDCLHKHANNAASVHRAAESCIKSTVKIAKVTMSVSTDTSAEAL

## FC(F)(F)Oc1ccccc1CSc1nnc2c(n1)[nH]c1ccccc12
[1]
  EC50: > 3000 nM

## N#Cc1ccccc1CSc1nnc2c(n1)[nH]c1cccc(Br)c12
[2]
  EC50: 20000 nM
[1]
  EC50: 39 nM
[3]
  t1/2: 5 min
[4]
  Ki: 22.5 nM
[5]
  Ki: 3200 nM

## N#Cc1ccccc1CSc1nnc2c3ccccc3n(CC3CCCCC3)c2n1
[1]
  EC50: 270 nM
[3]
  t1/2: < 5 min

## CC(C)CCSc1nc(N)c2c3c(sc2n1)COC(C)(C)C3
[6]
  Activity: 76.7%
[7]
  Activity: 85.3%

## N#Cc1ccccc1CSc1nnc2c3ccccc3n(S(=O)(=O)c3ccccc3)c2n1
[1]
  EC50: 76 nM
[3]
  t1/2: < 5 min

## Clc1cccc(CSc2nnc3c(n2)[nH]c2ccccc23)c1
[1]
  EC50: > 3000 nM

## N#Cc1ccccc1CSc1nnc2c3ccccc3n(C(=O)C3CC3)c2n1
[1]
  EC50: 181 nM
[3]
  t1/2: < 5 min

## CCCCSc1nnc(-c2ccccc2N)c(O)n1
[6]
  Activity: 93.5%
[7]
  Activity: 61.6%

## C=CCn1c(SCCCC)nc2sc3c(c2c1=O)CC(C)(C)OC3
[6]
  Activity: 76.3%
[7]
  Activity: 36.7%

## Cc1ccc(S(=O)(=O)n2c3ccccc3c3nnc(SCc4ccccc4C#N)nc32)cc1
[1]
  EC50: > 3000 nM

## N#Cc1ccccc1CSc1nnc2c3ccccc3n(S(=O)(=O)c3ccccc3[N+](=O)[O-])c2n1
[1]
  EC50: > 3000 nM

## N#Cc1ccccc1CSc1nnc2c3ccccc3n(C(=O)c3ccc(F)cc3)c2n1
[1]
  EC50: 57 nM

## N#Cc1ccccc1CSc1nnc2c3ccccc3n(Cc3ccccc3[N+](=O)[O-])c2n1
[2]
  EC50: > 30000 nM
[1]
  EC50: 53 nM
[4]
  Ki: 290 nM
[5]
  Ki: > 60000 nM

## FC(F)(F)c1ccccc1CSc1nnc2c(n1)[nH]c1ccccc12
[1]
  EC50: > 3000 nM

## CN(C)c1ccc(C(=O)n2c3ccccc3c3nnc(SCc4ccccc4C#N)nc32)cc1
[1]
  EC50: > 3000 nM

## N#Cc1ccccc1CSc1nnc2c3ccccc3n(CC3CC3)c2n1
[1]
  EC50: 144 nM
[3]
  t1/2: < 5 min

## Cc1ccccc1-c1cccc2[nH]c3nc(SCc4ccccc4C#N)nnc3c12
[1]
  EC50: 4300 nM

## N#Cc1ccccc1CSc1nnc2c3ccccc3n(C(=O)c3ccc(F)cc3C(F)(F)F)c2n1
[1]
  EC50: > 3000 nM

## N#Cc1ccccc1CSc1nnc2c3ccccc3n(C(=O)c3cccc(C(F)(F)F)c3)c2n1
[1]
  EC50: 27 nM

## CCOC(=O)c1ccccc1CSc1nnc2c(n1)[nH]c1ccccc12
[1]
  EC50: > 3000 nM

## N#Cc1ccccc1CSc1nnc2c(n1)[nH]c1cc(Br)ccc12
[1]
  EC50: > 3000 nM

## N#Cc1ccccc1CSc1nnc2c3ccccc3n(C(=O)C3CCCC3)c2n1
[1]
  EC50: 49 nM
[4]
  Ki: 320 nM
[5]
  Ki: > 60000 nM

## N#Cc1ccccc1CSc1nnc2c(n1)[nH]c1cccc(C3CC3)c12
[1]
  EC50: 231 nM

## N#Cc1ccccc1CSc1nnc2c3ccccc3n(C(=O)OCc3ccccc3)c2n1
[1]
  EC50: > 3000 nM

## CCCCn1c2ccccc2c2nnc(SCc3ccccc3C#N)nc21
[1]
  EC50: 106 nM
[3]
  t1/2: < 5 min

## c1ccc(CSc2nnc3c(n2)[nH]c2ccccc23)cc1
[2]
  EC50: > 30000 nM
[1]
  EC50: 10000 nM

## N#Cc1ccccc1CSc1nnc2c(n1)[nH]c1cccc(-c3ccsc3)c12
[1]
  EC50: 1760 nM

## CCCCSc1nnc2c(n1)[nH]c1ccccc12
[6]
  Activity: 52.1%
[1]
  EC50: 296 nM
[7]
  Activity: 57.2%
[8]
  solubility kinetic: 2 µM (≈ 0.517 µg/mL)

## COC(=O)CCC(=O)n1c2ccccc2c2nnc(SCc3ccccc3C#N)nc21
[1]
  EC50: 48 nM
[4]
  Ki: 360 nM
[5]
  Ki: > 60000 nM
[8]
  solubility kinetic: 3.75 µM (≈ 1.62 µg/mL)

## CCCCCCSC1=C(C#N)C(c2cccc(Cl)c2)NC(=O)N1 (centres undefined)
[6]
  Activity: 105%
[7]
  Activity: 117%

## N#Cc1ccccc1CSc1nnc2c(n1)[nH]c1c(Br)cccc12
[1]
  EC50: > 3000 nM

## N#Cc1ccccc1CSc1nnc2c3ccccc3n(Cc3ccccc3)c2n1
[2]
  EC50: 1550 nM
[1]
  EC50: 214 nM
[3]
  t1/2: < 5 min
[4]
  Ki: 11 nM
[5]
  Ki: 61 nM

## Fc1cccc(F)c1CSc1nnc2c(n1)[nH]c1ccccc12
[1]
  EC50: > 3000 nM

## CSc1nnc2c(n1)[nH]c1ccccc12
[1]
  EC50: > 3000 nM

## COc1ccc(C(=O)n2c3ccccc3c3nnc(SCc4ccccc4C#N)nc32)cc1OC
[1]
  EC50: 160 nM
